Bioassay records: PubChem, several laboratories
Only some compounds are listed: those with a hit (about 2% of all), similar ones and a draw of the others.
Xi reactivation = X-chromosome reactivation activator. activation, % at 7.58 µM. actives 0.055% (n = 360,000). XiGFP mouse fibroblasts, % GFP-positive cells imaging, 3 d; cells co-treated with 5-aza-dC sensitizer; scaled so ellipticine positive control = 100%;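 active means mean normalized replicate activation at least 10% and every replicate at or above 10%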;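 further: 0% = median of on-plate neutral control wells and 100% = ellipticine 6 µM median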
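System: XiGFP fibroblasts, SV40-immortalized. Medium: DMEM plus 5-aza-dC sensitizer. Doses: single point. Timing: 3 d treatment, 15 min room-temperature fixation. Control set: ellipticine 6 µM.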
CaV13 FRET inh = Disruptors of the CACNA1D IQ motif to Ca2+-dependent inactivation inhibitor domain association, primary screening, Förster resonance energy transfer in intact living …; inhibition, % at 12.3 µM; actives 0.098% (n = 340,000); HEK cells, CFP/YFP FRET ICDI-IQ, plate reader, 10 min; percent FRET-ratio fall versus neutral wells; AID 743397;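 active means mean replicate inhibition of at least 30% and at least 1% of replicates passing that level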;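 further: 0% = median of the neutral control wells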
TROY signal inh = inhibitors of TROY-dependent NF-kB signaling | Q293 LMP1-TROYcd NF-kB luciferase reporter, 4 h | AID 1347056 | actives 0.98% (n = 360,000) | inhibition, % at 10 µM;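 active means compounds whose plate-normalised and pattern-corrected inhibition of the luciferase reporter signal at the single screening dose is 50% or more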
LGR2 antag = Drosophila LGR2 receptor signaling inhibition; HEK293 LGR2, CRE-luciferase, bursicon-stimulated, 4 h; inhibition, % at 9.99 µM; actives 0.35% (n = 380,000); AID 720647;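 active means drop in luminescence signal, shown as inhibition above about 50% in the replicate tests, limit read from the data, passing the limit was not always enough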;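 further: agonist challenge used bursicon conditioned medium at about half maximal strength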
TWEAK Fn14 block = inhibitors of TWEAK-Fn14 interaction signaling. TWEAK-stimulated Fn14 reporter cells, luciferase luminescence, 8 h. inhibition, % at 10 µM. actives 2% (n = 360,000). AID 1159606; in the data active means inhibition above about 50%
Numbers without * were called inactive; nt = not tested or not shown.

SMILES	Xi reactivation	CaV13 FRET inh	TROY signal inh	LGR2 antag	TWEAK Fn14 block
COC(=O)[C@H]1[C@H](CO)[C@H]2Cn3c(ccc(-c4ccccc4F)c3=O)[C@@H]1N2	1	nt	nt	9	nt
CC1=CC2OC3CC4OC(=O)C=CC=CC(C(C)O)OCC(O)C5(C)OC5C(=O)OCC2(CC1O)C4(C)C31CO1 (stereo not drawn)	0	-6	83*	102*	99*
CC(=O)OC1CC(OC2C(O)CC(OC3C(O)CC(OC4CCC5(C)C(CCC6C5CC(O)C5(C)C(C7=CC(=O)OC7)CCC65O)C4)OC3C)OC2C)OC(C)C1OC1OC(CO)C(O)C(O)C1O (stereo not drawn)	0	-5	36	88*	78*
C=CCN1[C@@H]2CN(C(C)=O)C[C@H]1C2c1ccccc1 (stereo partly drawn)	0	nt	nt	nt	nt
CC(C)c1ccc(C(c2c(O)c3ccccc3oc2=O)c2c(O)c3ccccc3oc2=O)cc1	0	-16	68*	-4	28
COC(=O)[C@H]1[C@H](CO)[C@H]2Cn3c(ccc(-c4ccccc4)c3=O)[C@@H]1N2C(=O)c1ccccc1F	0	nt	nt	10	nt
CC(O)C1C=CC=CC(=O)OC2CC3OC4C5OC5(C)C(O)CC4(COC(=O)C(O)C(C)CCO1)C2(C)C31CO1 (stereo not drawn)	0	-10	86*	104*	99*
CC12CCC(O)CC1CCC1C2CCC2(C)C(C3=CC(=O)OC3)CCC12O (stereo not drawn)	0	-6	51*	86*	85*
C[C@]12CCC3C(CC[C@H]4C[C@@H](O)CC[C@]34C)[C@H]1C=CC2=O (stereo partly drawn)	0	-2	-1	6	9
COC(=O)[C@H]1[C@H](CO)[C@H]2Cn3c(ccc(C4=CCCC4)c3=O)[C@@H]1N2Cc1ccccn1	0	nt	nt	-2	nt
COc1ccc(Cn2c(N)c(C(=O)NCc3ccco3)c3nc4ccccc4nc32)cc1OC	nt	nt	67*	nt	19
N#Cc1cccc(-c2ccc([C@H]3[C@H]4CN(C(=O)Cc5ccccc5)CCCCN4[C@H]3CO)cc2)c1	0	nt	nt	-4	nt
COC(=O)[C@H]1[C@H](CO)[C@H]2Cn3c(ccc(C4=CCCC4)c3=O)[C@@H]1N2CC1CCCC1	0	nt	nt	1	nt
